Measurements: ChEMBL document CHEMBL3763103, “Synthesis and evaluation of vitamin D receptor-mediated activities of cholesterol and vitamin D metabolites” (Eur J Med Chem, 2016)
Activity calls are given as the source filed them. The calls are words filed in the database; no cut-off is given here.

Legend:
Vitamin D3 receptor [1] = target: T1, Vitamin D3 receptor (Homo sapiens, UniProt P11473); test: Agonist activity at VDR-LBD (unknown origin) expressed in Escherichia coli assessed as SRC2-3 coactivator peptide recruitment after 30 mins by fluorescence polarization assay
T1 sequence (P11473 whole entry): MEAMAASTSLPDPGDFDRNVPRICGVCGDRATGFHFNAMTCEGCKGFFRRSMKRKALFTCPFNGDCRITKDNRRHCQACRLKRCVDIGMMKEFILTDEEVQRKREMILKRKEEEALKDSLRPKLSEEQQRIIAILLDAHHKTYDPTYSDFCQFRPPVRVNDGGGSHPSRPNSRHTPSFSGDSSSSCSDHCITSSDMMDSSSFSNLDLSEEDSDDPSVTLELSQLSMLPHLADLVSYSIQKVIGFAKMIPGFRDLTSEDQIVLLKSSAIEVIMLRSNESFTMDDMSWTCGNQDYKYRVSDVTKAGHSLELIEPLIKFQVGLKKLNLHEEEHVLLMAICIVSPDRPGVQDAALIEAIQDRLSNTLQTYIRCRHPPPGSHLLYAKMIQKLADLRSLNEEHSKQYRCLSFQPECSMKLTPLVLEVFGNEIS

Vitamin D3 receptor [2] = target: T1, Vitamin D3 receptor; test: Antagonist activity against VDR-LBD (unknown origin) expressed in Escherichia coli assessed as inhibition of VDR agonist LG190178-induced SRC2-3 coactivator peptide recruitment after 30 mins by fluorescence polarization assay
Vitamin D3 receptor [3] = target: T1, Vitamin D3 receptor; test: Agonist activity at VP16 tagged-VDR-LBD (unknown origin) expressed in HEK293T cells assessed as SRC1 coactivator peptide recruitment after 16 hrs by luciferase reporter gene based two hybrid assay; type: cell-based, HEK-293T
[4] = target: T2, Vitamin D3 receptor (Homo sapiens) (UniProt P11473); test: Agonist activity at VP16 tagged-VDR-LBD (unknown origin) expressed in HEK293T cells assessed as SRC1 coactivator peptide recruitment after 16 hrs by luciferase reporter gene based two hybrid assay relative to 1,25-dihydroxyvitamin D3; type: cell-based; conditions: HEK-293T
T2 sequence (whole entry): T1 sequence (P11473 whole entry)
In short: (§1)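 HEK293T cells were lipid-transfected with VP16-VDR-LBD, SRC1-GAL4 and 4×UAS luciferase reporter plasmids for 16 h. Cells were then plated at 15,000/well on matrigel in phenol-red-free DMEM with 2% charcoal-treated FBS. Three experiments in quadruplicate; nonlinear regression.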

Vitamin D3 receptor [5] = target: T1, Vitamin D3 receptor; test: Antagonist activity against VP16 tagged-VDR-LBD (unknown origin) expressed in HEK293T cells assessed as inhibition of 1,25-dihydroxyvitamin D3-induced SRC1 coactivator peptide recruitment after 16 hrs by luciferase reporter gene based two hybrid assay; type: cell-based, HEK-293T
Vitamin D3 receptor [6] = target: T1, Vitamin D3 receptor; test: Agonist activity at human VP16 tagged-VDR-LBD after 16 hrs by luciferase reporter gene based transcription assay
In short: as §1, with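 “hVDR-Gal4” for “VP16-VDR-LBD, SRC1-GAL4”, “FBS. Compounds (1:3 serial dilution, max final 150 µM) were added after 4 h and incubated 16 h at 37°C; readout by Bright-Glo luminescence. […]” for “FBS.”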

[7] = target: T2, Vitamin D3 receptor (Homo sapiens); test: Agonist activity at human VP16 tagged-VDR-LBD after 16 hrs by luciferase reporter gene based transcription assay relative to 1,25-dihydroxyvitamin D3
In short: as §1, with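 “hVDR-Gal4” for “VP16-VDR-LBD, SRC1-GAL4”, “FBS. Compounds (1:3 serial dilution, max final 150 µM) were added after 4 h and incubated 16 h at 37°C; readout by Bright-Glo luminescence. […]” for “FBS.”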

[8] = Cytotoxicity against HEK293T cells assessed as reduction in cell viability after 18 hrs by CellTiter-Glo luminescence assay; type: cell-based, HEK-293T; conditions: human, read-out: LD50
[9] = target: T2, Vitamin D3 receptor (Homo sapiens); test: Agonist activity at VDR-LBD in human DU145 cells assessed as CYP24A1 expression at 7.5 uM after 18 hrs by qRT-PCR method relative to 1alpha,25-dihydroxyvitamin D3; type: cell-based; conditions: DU-145
In short: (§2)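 Non-transfected DU145 cells were grown in DMEM with 10% heat-inactivated FBS and plated on matrigel-coated 6-well plates overnight at 37°C. Total RNA was isolated and CYP24A1 fold change was measured by real-time RT-PCR (Ct method). Experiments were run in triplicate; significance by Dunnett ANOVA.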

[10] = target: T2, Vitamin D3 receptor (Homo sapiens); test: Agonist activity at VDR-LBD in human DU145 cells assessed as CYP24A1 expression at 7.5 uM in presence of 20 nM 1alpha,25-dihydroxyvitamin D3 after 18 hrs by qRT-PCR method; type: cell-based; conditions: DU-145
In short: as §2, with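 “37°C. […]” for “37°C.”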

Row | SMILES | EC50 (Vitamin D3 receptor [1]) [µM] | IC50 (Vitamin D3 receptor [2]) [µM] | EC50 (Vitamin D3 receptor [3]) [µM] | Efficacy [4] [%] | IC50 (Vitamin D3 receptor [5]) [µM] | EC50 (Vitamin D3 receptor [6]) [µM] | Efficacy [7] [%] | CC50 at 18 h [8] [µM] | Activity [9] | Activity [10]
1 | C[C@H](CCC(=O)O[C@@H]1O[C@H](C(=O)O)[C@@H](O)[C@H](O)[C@H]1O)[C@H]1CC[C@H]2[C@@H]3CC[C@@H]4C[C@H](O)CC[C@]4(C)[C@H]3CC[C@]12C | > 150 | 2.86 | 6.52 | 29 | > 150 | 21.3 | 70 | > 150 | Active | Active
2 | C[C@H](CCC(=O)O)[C@H]1CC[C@H]2[C@@H]3CC[C@@H]4C[C@H](O)CC[C@]4(C)[C@H]3CC[C@]12C [LITHOCHOLIC ACID] |  |  |  |  |  |  |  | 55.9 |  | 
3 | C[C@H](CCC(=O)NCCS(=O)(=O)O)[C@H]1CC[C@H]2[C@@H]3CC[C@@H]4C[C@H](O)CC[C@]4(C)[C@H]3CC[C@]12C [TAUROLITHOCHOLIC ACID] | > 150 | 14.5 | > 150 |  | > 50 |  |  | > 150 |  | 
4 | COC(=O)CC[C@@H](C)[C@H]1CC[C@H]2[C@@H]3CC[C@@H]4C[C@H](O)CC[C@]4(C)[C@H]3CC[C@]12C | > 150 | > 150 | > 150 |  | 15.1 |  |  | 50.4 |  | 
5 | C[C@H](CCC(=O)O)[C@H]1CC[C@H]2[C@@H]3C[C@H](O)[C@@H]4C[C@H](O)CC[C@]4(C)[C@H]3CC[C@]12C [HYODEOXYCHOLIC_ACID] | > 150 | > 150 | > 150 |  | > 50 |  |  | > 150 |  | 
6 | C[C@H](CCC(=O)O)[C@H]1CC[C@H]2[C@@H]3CC[C@@H]4C[C@H](O)CC[C@]4(C)[C@H]3C[C@H](O)[C@]12C [DEOXYCHOLIC ACID] | > 150 | > 150 | > 150 |  | > 50 |  |  | > 150 |  | 
7 | C[C@H](CCC(=O)NCC(=O)O)[C@H]1CC[C@H]2[C@@H]3CC[C@@H]4C[C@H](O)CC[C@]4(C)[C@H]3CC[C@]12C [LITHOGLYCOCHOLATE] | > 150 | 40.1 | > 150 |  | > 50 |  |  | > 150 |  | 
8 | C[C@H](CCC(=O)O)[C@H]1CC[C@H]2[C@@H]3CC[C@@H]4C[C@H](OS(=O)(=O)O)CC[C@]4(C)[C@H]3CC[C@]12C | > 150 | 23.3 | > 150 |  | > 50 |  |  | > 150 |  | 
9 | C[C@H](CCC(=O)O)[C@H]1CC[C@H]2[C@@H]3[C@@H](O)C[C@@H]4C[C@H](O)CC[C@]4(C)[C@H]3CC[C@]12C [URSODIOL] | > 150 | > 150 | > 150 |  | > 50 |  |  | > 150 |  | 
10 | C=C1/C(=C\C=C2/CCC[C@]3(C)[C@@H]([C@H](C)CC(=O)O)CC[C@@H]23)C[C@@H](O)C[C@@H]1O | > 100 | 2.29 | 0.87 | 55 | > 100 |  |  | > 100 | Active | 
11 | CC(=O)O[C@@H]1CC[C@@]2(C)[C@H](CC[C@@H]3[C@@H]2CC[C@]2(C)[C@@H]([C@H](C)CCC(=O)O)CC[C@@H]32)C1 | > 150 | 11 | 1.49 |  | > 50 |  |  | > 50 |  | 
12 | C[C@H](CCC(=O)O)[C@H]1CC[C@H]2[C@@H]3[C@H](O)C[C@@H]4C[C@H](O)CC[C@]4(C)[C@H]3CC[C@]12C [CHENODIOL] | > 150 | > 150 | > 150 |  | > 50 |  |  | > 150 |  | 
13 | C[C@H](CCC(=O)O)[C@H]1CC[C@H]2[C@@H]3CC[C@@H]4C[C@H](O[C@@H]5O[C@H](C(=O)O)[C@@H](O)[C@H](O)[C@H]5O)CC[C@]4(C)[C@H]3CC[C@]12C | > 50 | 31.5 | 20.5 | 49 | > 150 | 12.3 | 55 | > 150 | inactive | 
